Assay [1] has as its system Trypanosoma brucei brucei. Briefly: Antitrypanosomal activity against trypomastigotes of AT1 knockout Trypanosoma brucei brucei 427. The format is functional, organism-based.
The test system of assay [2] is Nucleic Acid. The experiment in a line: Binding affinity to Trypanosoma brucei rhodesiense DNA. The format is nucleic-acid assay.
The subject of assay [3] is Trypanosoma brucei brucei. Briefly: Antitrypanosomal activity against trypomastigotes of AT1 wild type Trypanosoma brucei brucei 427. The format is functional, organism-based.
Assay [4] deals with Trypanosoma brucei brucei. Briefly: Activity against Trypanosoma brucei brucei STIB795 in infected NMRI mouse at 20 mg/kg, ip. Also on record: dose 20 mg/kg. The format is functional, organism-based. An outline of the steps:
(§1)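 Mice infected ip with 1 × 10^5 (STIB 795) or 2 × 10^4 (STIB 900) bloodstream forms, in groups of four. Dosed ip once daily on days 3–6, with an untreated control group. Parasitemia checked every second day to day 14, then twice weekly to day 60. Deaths recorded for mean survival time. Cured means surviving and aparasitemic at 60 days.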

The test system of assay [5] is Trypanosoma brucei. The experiment in a line: Activity against Trypanosoma brucei GVR35 in infected NMRI mouse at 40 mg/kg, ip. The format is functional, organism-based. Also on record: dose 40 mg/kg.
Assay [6] deals with Trypanosoma brucei rhodesiense. Briefly: Activity against Trypanosoma brucei rhodesiense STIB900 in infected NMRI mouse at 20 mg/kg, ip. The format is functional, organism-based. Also on record: dose 20 mg/kg. An outline of the steps:
as §1

For assay [7], the system named is Trypanosoma brucei. Briefly: Activity against Trypanosoma brucei GVR35 in infected NMRI mouse at 20 mg/kg, ip. The format is functional, organism-based. On the set-up: dose 20 mg/kg.
Assay [8] has as its system Trypanosoma brucei brucei. Briefly: Activity against Trypanosoma brucei brucei STIB795 in infected NMRI mouse at 10 mg/kg, ip. The format is functional, organism-based. On the set-up: dose 10 mg/kg. An outline of the steps:
as §1

Each structure is given as a SMILES string. pIC50: −log10 of the molar value. The source made the active and inactive calls. The calls are words filed in the database; no cut-off is given here.

Consider `N=C(N)Nc1ccc(Nc2ccc(NC(=N)N)cc2)cc1`, for which the negative logarithm of the IC50 (pIC50) (commonly −log10 of the IC50, conventionally taken in molar units) in assay [1] is 8.66; in assay [3], 8.52. Also, the outcome in assay [2] and in assay [4] was Active. On to `c1cc(NC2=NCCN2)ccc1Cc1ccc(NC2=NCCN2)cc1`, for which, in assay [2], the outcome was Active. Turning to `N=C(N)Nc1ccc(S(=O)(=O)c2ccc(NC(=N)N)cc2)cc1`, the outcome in assay [2] was inactive.

In the case of `N=C(N)c1ccc(/N=N/Nc2ccc(C(=N)N)cc2)cc1`, the result in assay [5] was inactive. Take `N=C(N)Nc1ccc(Cc2ccc(NC(=N)N)cc2)cc1`: in assay [2], the outcome was Active. On the same count and under the same terms, in the case of `N=C(N)Nc1ccc(C(=O)c2ccc(NC(=N)N)cc2)cc1` it was “Active”. On to `c1cc(N2CCN(c3ccc(NC4=NCCN4)cc3)CC2)ccc1NC1=NCCN1`, for which, in assay [2], the result was Active. Further, the Activity result in assay [4] is “Toxic”.

With `N=C(N)c1ccc(OCCCCCOc2ccc(C(=N)N)cc2)cc1`, in assay [2], the result was Active.

`c1cc(Nc2ccc(NC3=NCCN3)cc2)ccc1NC1=NCCN1`: the pIC50 in assay [1] is 6.79; in assay [3] it was 7.20. In addition, the outcome in assay [2], in assay [6] and in assay [4] was Active. In assay [7], the outcome was inactive.

On to `O=S(=O)(c1ccc(NC2=NCCN2)cc1)c1ccc(NC2=NCCN2)cc1`, for which the result in assay [2] was inactive.

Consider `CC(C)(C)OC(=O)N1CC[N+](C(=O)OC(C)(C)C)=C1Nc1ccc(Nc2ccc(NC3=[N+](C(=O)OC(C)(C)C)CCN3C(=O)OC(C)(C)C)cc2)cc1`, for which, in assay [4], the result was inactive.

For `N=C(N)Nc1ccc(N2CCN(c3ccc(NC(=N)N)cc3)CC2)cc1`, in assay [2], the outcome was Active. On to `N=C(N)Nc1ccc(CCCCCCCCc2ccc(NC(=N)N)cc2)cc1`, for which the outcome in assay [8] was inactive.

Values taken from ChEMBL document CHEMBL1148654, “DNA binding affinity of bisguanidine and bis(2-aminoimidazoline) derivatives with in vivo antitrypanosomal activity” (J Med Chem, 2006).
